# PTEN del growth: suppresses growth of cells with PTEN deletion; viability, % at 10 µM; 1.2% of 140,000 active; HCT116 PTEN-null viability, CellTiter-Glo, 60 h; hits give low values;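 active means viability at or below a set limit, 4 SD under the median of all tested compounds, cut at about 3.7% in these data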;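 further: PTEN knockout HCT116 line with beta catenin targeted HCT116 as companion control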
# Lung fibro prol: blocks proliferation of human lung fibroblasts | LL 47 human lung fibroblast viability, ATP luminescence; hits give low values | AID 719 | viability, % at 10 µM | 1.1% of 85,000 active;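 active means viability at or below 50% in the single dose screen; inactive means viability above 50%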;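 further: compound exposure lasted 72 h before the ATP readout; 100% = median luminescence of untreated cell-only wells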
#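 Signal: luminescent ATP detection, CellTiter-Glo; assay system: LL 47 human lung fibroblasts; input: 1,150 cells/well; incubation: overnight cell rest, 72 h compound treatment at 37 °C; measure: % viability versus median cells-only luminescence; medium: IMEM growth medium with 15% fetal bovine serum; dosing: compound addition at 0.1% DMSO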
# Cav32 inh: blocks human Cav3.2 T-type calcium channel; O95180; Cav3.2-expressing cells, Fluo-4 calcium fluorescence FDSS; hits give low values; B-score at 10 µM; 4% of 100,000 active; AID 449739;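 active means single-dose well whose peak fluorescence ratio is a statistical outlier from its plate by either plate-standardised score or position-corrected B-score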
# HCT116 bCat-KO: beta-catenin-lacking colon tumor cell growth suppression. viability, % at 10 µM. 1.5% of 140,000 active. HCT116 beta-catenin knockout viability, CellTiter-Glo, 60 h; hits give low values;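 active means viability at or under a set limit, the compound median less 4 SD, cut at about 6% in these data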;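 further: 0% = Hyamine 1622 control at 20 µM and 100% = untreated cell control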
# HUVEC inhibit: inhibitors of human endothelial cell proliferation. 1.1% of 86,000 active. viability, % at 10 µM (by protocol). HUVEC proliferation, CellTiter-Glo luminescence, 72 h; hits give low values;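 active means viability at or below 30%; inactive means viability above 30%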;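 further: 100% = median luminescence of DMSO-only cell control wells on each plate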
# H69AR growth 86K: blocks growth of human H69AR lung tumor cells; H69AR lung tumor viability, ATP luminescence, 72 h; hits give low values; viability, % at 10 µM; 6% of 85,000 active;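 active means viability at or below 40%; inactive means viability above 40%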;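 further: multidrug resistant small cell line overexpressing MRP-1 efflux transporter; 100% = mean luminescence of untreated control wells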
# Numbers without * were called inactive; x = no result given. This is a sample that favours compounds with a hit; in the whole collection about 7.1% have one here.
SMILES,PTEN del growth,Lung fibro prol,Cav32 inh,HCT116 bCat-KO,HUVEC inhibit,H69AR growth 86K
CCOc1cc(S(=O)(=O)NCc2ccc(OC)cc2)c(OCC)cc1-n1cnnn1,33,56,-0.088,48,58,22*
CCOC(=O)c1cnc(-n2nc(C)cc2C)nc1Nc1ccc(N(C)C)cc1,10,30*,-4,10,56,3.0*
CC1Cc2ccccc2N1C(=O)c1ccnc(C(C)(C)C)c1 (centres undefined),82,94,-1,83,97,87
Cc1nc2c(c(=O)n1CCC1=CCCCC1)c1nc3ccccc3nc1n2/N=C/c1ccccc1,80,109,x,97,97,84
Cc1ccc(-c2nsc3c(N4CCN(C(=O)c5ccco5)CC4)ncnc23)cc1,x,99,x,x,95,81
CC(=O)c1c(O)cc(O)c(C(C)=O)c1O,x,x,-5.4*,x,x,x
COc1ccccc1N1CCN(Cc2ccc(O)c3ncccc23)CC1,1.7*,x,1.8,3.3*,x,x
CCCCOC(=O)c1ccc(O)cc1,100,x,-0.44,107,x,x
N#C/C(=C/c1ccc(Sc2nc3ccccc3[nH]2)o1)c1cccc(F)c1,69,92,-4.5*,75,35,84
Cc1c(Cl)cnc(NC(=O)CSc2nncs2)c1Cl,100,x,x,98,x,x
CCOC(=O)C1=C(O)/C(=C/c2cc(OC)c(OC)c(OC)c2)SC1=Nc1ccc(OC)cc1,86,x,x,86,x,x
COc1cccc(CNS(=O)(=O)c2cn(C)cn2)c1,100,102,x,96,93,90
CC(C)Nc1ncnc2c1cnn2-c1ccccc1,69,100,0.14,70,82,76
O=C1c2cccc3c(O)ccc(c23)C(=O)N1Cc1ccccc1,118,x,-10*,101,x,x
Cc1ccc(/C(N)=N/OC(=O)c2ccco2)cc1,94,99,0.18,96,84,76
C/C(=C1/C(=O)N(c2ccc([N+](=O)[O-])cc2)N=C1c1ccccc1)N(C)C,2.2*,x,-3.1,3.3*,x,x
O=C(NCC1COc2ccccc2O1)C1C2C=CC3(CN(Cc4ccccc4Cl)C(=O)C13)O2 (centres undefined),84,101,-8.7*,100,97,92
N#C/C(=C(/O)COC(=O)CSc1ccc(Cl)cc1)c1nc2ccccc2[nH]1,5,x,x,9,x,x
O=C(NCCN1CCOCC1)C1(C(F)(F)F)C/C(=C\Cc2ccccc2)CCCO1 (centres undefined),x,x,1.3,x,x,x
CCC1(C)CC(CCNS(=O)(=O)c2ccc(C)cc2)(c2ccc(C)cc2)CCO1 (centres undefined),47,x,-5.3*,35,x,x
CC(C)(C)C(=O)/C(C#N)=c1\s/c(=C\c2ccncc2)c(=O)n1CCCN1CCOCC1,x,x,x,x,1.8*,74
COc1cccc2cc(-c3nnc(SCC(=O)Nc4cc(C(F)(F)F)ccc4Cl)n3N)oc12,45,88,0.2,51,69,7.6*
CC(C)CCn1c(Cl)nc2c1c(=O)n(C)c(=O)n2C,81,87,-1.8,90,103,91
COc1ccc(C2=Nn3c(nnc3-c3ccc(OC)cc3)SC2)cc1,14,42*,-7.2*,16,47,22*
Fc1ccc(-c2n[nH]c(=S)n2/N=C/c2c[nH]c3ccccc23)cc1,86,x,x,94,x,x
SMILES,PTEN del growth,Lung fibro prol,Cav32 inh,HCT116 bCat-KO,HUVEC inhibit,H69AR growth 86K
O=C(c1ccco1)N(CCC(c1ccccc1)c1ccco1)Cc1ccc(F)cc1 (centres undefined),62,x,-3.9*,62,x,x
COCCCNc1oc(COc2ccc(Cl)cc2Cl)nc1C#N,94,98,-5.6*,109,92,52
Clc1ccc(-c2noc(CSc3nnc(-c4ccncc4)n3-c3ccccc3)n2)cc1,46,69,-4.9*,26,74,49
Cc1nnc(SCC(=O)N2CCC(c3noc4ccc(F)cc34)CC2)s1,87,102,1,92,73,61
O=C(CN1CCN(Cc2ccccc2)CC1)N/N=C/c1c[nH]c2ccccc12,86,x,x,87,x,x
COc1ccc(N2CCN(c3oc(Cc4ccccc4)nc3C#N)CC2)cc1,60,96,-1.8,64,82,35*
O=C(c1ccc2nc(N3CCCCC3)sc2c1)N1CCN(Cc2ccc3c(c2)OCO3)CC1,63,x,-4*,60,x,x
COC(=O)c1ccccc1NC(=S)N(Cc1ccc2c(c1)OCO2)Cc1cc2cccc(C)c2[nH]c1=O,79,x,x,80,x,x
COc1ccc(NC(=O)C(=O)NCCO)cc1Cl,95,x,x,97,x,x
O=C(CCNC(=O)c1ccccc1Cl)Nc1nc(-c2ccccc2Cl)cs1,77,x,x,86,x,x
O=C(Nc1nccs1)c1c(O)c2cccc3c2n(c1=O)CCC3,18,49*,-0.68,25,72,4.0*
Cn1cccc1Cc1nnc(SCC(=O)Nc2ccc3c(c2)OCO3)n1-c1ccc(F)cc1,96,90,-8.5*,88,96,78
CSc1nnc2c3cc(F)ccc3n(Cc3ccccc3)c2n1,x,81,-0.0065,x,56,33*
COCCNc1nnc(SCC(=O)c2c[nH]c3ccccc23)s1,89,x,x,86,x,x
COCCn1c(C)cc(C(=O)COC(=O)c2n[nH]c3ccccc23)c1C,70,81,-2.3,68,82,59
COc1ccc2c(c1)CCc1c(C(=O)Nc3ccn(Cc4ccc(C)cc4)n3)noc1-2,47,93,0.2,30,38,10*
COc1cccc(C(=O)Nc2ccc(NC(C)=O)cc2)c1,98,x,-0.39,89,x,x
Cc1c(O)c2cccnc2[nH]c1=O,114,x,x,100,x,x
CCC(C)NS(=O)(=O)c1ccc(S(=O)(=O)N(CC(=O)Nc2ccccc2)CC2CCCO2)cc1 (centres undefined),80,96,-3,85,99,85
COc1ccc2cc(C#N)c(SCC(=O)N3CCCC3)nc2c1,69,95,1.4,67,86,47
Clc1ccc(CSc2nnc(-c3sccc3-n3cccc3)o2)cc1,72,x,-1,65,x,x
COC(=O)[C@@H](NC(=O)Nc1cccc(OC)c1)C(C)C,101,100,0.25,103,99,103
COc1ccc(Cl)cc1NC(=O)Nc1ccc(Br)cn1,68,91,0.13,76,98,38*
CC(=O)Nc1nonc1NC(=O)c1ccc(C(C)(C)C)cc1,105,97,-0.33,103,95,84
COC(=O)c1sccc1NC(=O)COc1ccc(Cl)cc1Cl,80,x,x,77,x,x
SMILES,PTEN del growth,Lung fibro prol,Cav32 inh,HCT116 bCat-KO,HUVEC inhibit,H69AR growth 86K
O=C(N/N=C/c1c[nH]c2ccccc12)c1[nH]c2ccc(Br)cc2c1-c1ccccc1,1.2*,x,x,1.3*,x,x
C/C(Cl)=C\Cn1c(N2CCCC2)nc2c1c(=O)[nH]c(=O)n2C,95,92,3.5*,105,96,70
CCCOC(=O)c1ccc(Oc2cn[nH]c2-c2ccc(OCC)cc2O)cc1,54,96,0.61,55,9.5*,2.7*
CC(CCc1ccccc1)NC(=O)C(=O)NCCc1ccccc1 (centres undefined),98,x,x,101,x,x
COc1ccc(OC)c(NC(=O)C2CCN(Cc3cnn(-c4ccccc4)c3-n3cccc3)CC2)c1,75,95,-8.7*,73,76,59
COc1ccc(CCN2CC34C=CC(O3)C(C(=O)NCc3ccccc3Cl)C4C2=O)cc1OC (centres undefined),112,105,0.81,101,96,91
Cc1ccccc1NC(=S)NC1(C)CCS(=O)(=O)C1 (centres undefined),85,x,x,93,x,x
COC(=O)Cn1cnc2c1c(=O)n(C)c(=O)n2C,93,105,1.1,100,99,93
